Here are results for one compound from ChEMBL document CHEMBL1132156, “Synthesis and structure-activity relationships of potential anticancer agents: alkylcarbamates of 3-(9-acridinylamino)-5-hydroxymethylaniline” (J Med Chem, 1999).

For test [1], the system named is Mus musculus. As to the kind of experiment: […] anticancer activity against B6D2F-1 mice bearing Lewis Lung Carcinoma measured by the average weight change(g) after day 10 at an intraperitoneal dose of 3(mg/kg). In kind it is functional. Summed up:
(§1)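 Male B6D2F1 mice (8 weeks old, 20–25 g) received 4×10^6 Lewis lung carcinoma cells sc on day -2. Dosing was ip, QDx5, starting on day 1. Groups were 4 control mice and 3 mice per dose. Tumor size and average body-weight change were evaluated on days 7, 10 and 14. Tumor volume is expressed as the treated/control ratio.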

Test [2] has as its system Mus musculus. The experiment in a line: […] anticancer activity against B6D2F-1 mice bearing Lewis Lung Carcinoma measured by the average weight change(g) after day 10 at an intraperitoneal dose of 6(mg/kg). In kind it is functional. Summed up: as §1
The test system of test [3] is Mus musculus. The experiment in a line: […] anticancer activity against B6D2F-1 mice bearing Lewis Lung Carcinoma measured by the average weight change(g) after day 7 at an intraperitoneal dose of 6(mg/kg). In kind it is functional. In a few lines: as §1
Test [4] deals with Mus musculus. As to the kind of experiment: […] anticancer activity against B6D2F-1 mice bearing P388 leukemia measured by the Average tumor vol after day 10 at an intravenous dose of 5(mg/kg). It counts as functional.
The test system of test [5] is Mus musculus. The experiment in a line: […] anticancer activity against B6D2F-1 mice bearing Sarcoma 180 measured by the Average tumor vol after day 14 at an intravenous dose of 5(mg/kg).
Test [6] deals with Mus musculus. The experiment in a line: […] anticancer activity against B6D2F-1 mice bearing Lewis Lung Carcinoma measured by the average weight change(g) after day 7 at an intraperitoneal dose of 3(mg/kg). In kind it is functional. In a few lines:
as §1

In test [7] the test system is Mus musculus. As to the kind of experiment: […] anticancer activity against B6D2F-1 mice bearing P388 leukemia measured by the Average tumor vol after day 10 at an intravenous dose of 3(mg/kg). In kind it is functional.
Test [8] has as its system Mus musculus. As to the kind of experiment: […] anticancer activity against B6D2F-1 mice bearing Lewis Lung Carcinoma measured by the Average tumor vol after day 7 at an intraperitoneal dose of 6(mg/kg). In kind it is functional. Summed up:
as §1

Test [9] deals with Mus musculus. As to the kind of experiment: […] anticancer activity against B6D2F-1 mice bearing Sarcoma 180 measured by the average weight change(g) after day 7 at an intraperitoneal dose of 7(mg/kg). It counts as functional. In a few lines:
(§2)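 Male B6D2F1 mice (8 weeks old, 20–25 g) were inoculated sc with 3×10^6 Sarcoma 180 cells on day 0. Dosing was ip, QDx5, starting on day 1. Groups were 4 control mice and 2 mice per dose. Average body weight change (g) and treated/control tumor volume were evaluated on days 7, 10 and 14.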

For test [10], the system named is Mus musculus. The experiment in a line: […] anticancer activity against B6D2F-1 mice bearing P388 leukemia measured by the increase in lifespan(%) at an intravenous dose of 10(mg/kg).. It counts as functional. Summed up: (§3)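 Male B6D2F1 mice, 8 weeks old, 20–25 g. P388/0 ascites cells (0.2 mL, ascites:saline 1.10) were implanted iv on day 0, and the tumor grew in the liver. Drug was given iv by tail vein on days 1, 3, 5, 7 and 9 (Q2Dx5), with 4–5 mice per group. Survival time was scored as 8 a.m. (0.0), 1 p.m. (0.25) or 5 p.m. (0.5) deaths. %ILS was averaged against untreated controls, and toxic deaths were counted.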

Test [11] relates to Mus musculus. The experiment in a line: […] anticancer activity against B6D2F-1 mice bearing Sarcoma 180 measured by the Average tumor vol after day 7 at an intravenous dose of 7(mg/kg).
Test [12] relates to Mus musculus. As to the kind of experiment: […] anticancer activity against B6D2F-1 mice bearing P388 leukemia measured by the average body weight(g) after day 1 at an intravenous dose of 10(mg/kg).
In test [13] the test system is Mus musculus. The experiment in a line: […] anticancer activity against B6D2F-1 mice bearing Sarcoma 180 measured by the average weight change(g) after day 10 at an intraperitoneal dose of 5(mg/kg). It counts as functional. Summed up:
as §2

In test [14] the test system is Mus musculus. As to the kind of experiment: […] anticancer activity against B6D2F-1 mice bearing P388 leukemia measured by the Average survival time(day+/-SD) at an intravenous dose of 15(mg/kg). It counts as functional. Summed up:
as §3

The test system of test [15] is Mus musculus. The experiment in a line: […] anticancer activity against B6D2F-1 mice bearing P388 leukemia measured by the Average tumor vol after day 11 at an intravenous dose of 7(mg/kg). In kind it is functional.
The subject of test [16] is Mus musculus. The experiment in a line: […] anticancer activity against B6D2F-1 mice bearing Sarcoma 180 measured by the Average tumor vol after day 7 at an intravenous dose of 5(mg/kg).
The subject of test [17] is Mus musculus. As to the kind of experiment: […] anticancer activity against B6D2F-1 mice bearing P388 leukemia measured by the average weight change(g) after day 7 at an intravenous dose of 10(mg/kg). It counts as functional. In a few lines:
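Male B6D2F1 mice (8 weeks old, 20–25 g) were implanted iv on day 0 with P388/0 ascites cells (0.2 mL; ascites:saline 1.10), which grew in the liver. Drug was given iv via the tail vein, Q2Dx5, on days 1, 3, 5, 7 and 9. Groups had 4–5 mice. Day 1 value is mean body weight; later days are weight change.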

Test [18] has as its system Mus musculus. As to the kind of experiment: […] anticancer activity against B6D2F-1 mice bearing P388 leukemia measured by the Average tumor vol after day 10 at an intravenous dose of 7(mg/kg). In kind it is functional.

Consider `CCOC(=O)Nc1cc(CO)cc(Nc2c3ccccc3nc3ccccc23)c1`, for which the Average weight change with Mus musculus [1] was -1.3 g; in the test with Mus musculus [2], -2.6 g; with Mus musculus [3], -3 g; in the test with Mus musculus [6], -2.3 g; with Mus musculus [9] it was -3.4 g; in the test with Mus musculus [13] it was 1 g. Further, in the test with Mus musculus [17], the Average weight change is recorded as -0.2 g. Besides, the Average tumor volume in the test on Mus musculus [4] was 0.63; with Mus musculus [5], 0.8; in the test with Mus musculus [7], 1.21; with Mus musculus [8], 0.44; in the test on Mus musculus [11], 0.22; in the test on Mus musculus [15], below 0.01. The Average tumor volume in the test on Mus musculus [16] was 0.06; in the test with Mus musculus [18], below 0.01. Also, in the test with Mus musculus [10], the Increase in life-span is on record as 188%. The compound also had a Body weight with Mus musculus [12] of 22.9 g. The compound also displayed an Average survival with Mus musculus [14] of 13.2 days.
